Converted amounts (≈) assume the structure as drawn.

Data set [1] is described as follows: Half life was reported. The class given is ADME. Put shortly:
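Simulated stomach acid stability: compound at 1 mg/mL in 0.01 N HCl, pH 2.0, sealed, 37 °C. Acetal-type compounds sampled at 0–1400 min; non-acetal-type at 2–14 days. Remaining drug quantified by reverse-phase C-18 HPLC (ammonium acetate/acetonitrile, internal standard). Half-life from pseudo-first-order disappearance.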

Data set [2] deals with Plasmodium falciparum. Kind of data set: In vitro antimalarial activity against chloroquine-sensitive Plasmodium falciparum 3D7. It is filed as functional. As to conditions: read-out: ED50 (the source's name). Put shortly: (§1)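 Asexual P. falciparum (3D7 or K1) in A+ erythrocytes, RPMI 1640, 5% hematocrit, 37 °C, 5% CO2. Synchronized ring stages at 1% parasitemia. Triplicate 3-fold dilutions from a final top concentration of 30 µg/mL. 24 h incubation, then [3H]-hypoxanthine (0.1 µCi/well) for a further 24 h. Incorporation read by scintillation counting; ED50 from curve fitting.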

Data set [3] has as its system Mus musculus. Kind of data set: Percent of infected erythrocytes in Blood schizonticidal activity against Plasmodium chabaudi in mice at a concentration of 10 mg/kg/day on day 5. The class given is functional. Put shortly:
(§2)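 Female BALB/c mice (18–20 g, SPF), groups of five, infected iv on day 1 with 1 × 10^7 P. chabaudi ANKA-infected erythrocytes. Dosing ip began 2 h post-inoculation, once daily for 4 days, at 10 mg/kg/day in 10% DMSO/PBS. On day 5, Giemsa-stained smears; ≥1000 red cells counted; % infected erythrocytes per mouse, compared with controls.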

Data set [4] has as its system Plasmodium falciparum. The data set is described as follows: In vitro antimalarial activity against chloroquine-resistant Plasmodium falciparum K1. It is filed as functional. As to conditions: read-out: ED50 (the source's name). Put shortly: as §1
Data set [5] relates to Mus musculus. The data set is described as follows: Percent of infected erythrocytes in Blood schizonticidal activity against Plasmodium chabaudi in mice at a concentration of 10 mg/kg/day on day 4. It is filed as functional. Put shortly: as §2
Data set [6] has as its system Mus musculus. The data set is described as follows: Percent of infected erythrocytes in Blood schizonticidal activity against Plasmodium chabaudi in mice at a concentration of 10 mg/kg/day on day 3. It is filed as functional.
The test system of data set [7] is Mus musculus. Kind of data set: Percent of infected erythrocytes in Blood schizonticidal activity against Plasmodium chabaudi in mice at a concentration of 10 mg/kg/day on day 1. The class given is functional. Put shortly: as §2
For data set [8], the system named is Mus musculus. Kind of data set: In vivo antimalarial activity against Plasmodium chabaudi in mice (Mus musculus) and its survival was reported. It is filed as functional.
Data set [9] has as its system Mus musculus. Kind of data set: Percent of infected erythrocytes in Blood schizonticidal activity against Plasmodium chabaudi in mice at a concentration of 10 mg/kg/day on day 2. It is filed as functional.
Data set [10] has as its system Mus musculus. Kind of data set: In vivo antimalarial activity against Plasmodium chabaudi in mice (Mus musculus) and its survival rate reported. It is filed as functional.

Regarding `CCCC[C@H]1O[C@@H]2O[C@]3(C)CC[C@H]4[C@H](C)CC[C@@H]([C@H]1C)[C@@]24OO3`, the half-life (as a rule, the time in which the quantity being followed falls by half) in data set [1] was 187 h.

With `C[C@H]1[C@@H](CCc2ccc(C(=O)O)cc2)O[C@@H]2O[C@]3(C)CC[C@H]4[C@H](C)CC[C@@H]1[C@@]24OO3`, the EC50 was 1.1 ng/mL (≈ 2.64 nM) with Plasmodium falciparum [2] and 0.6 ng/mL (≈ 1.44 nM) in the data set with Plasmodium falciparum [4]. The Infected erythrocytes was 0.3% in the data set on Mus musculus [3]; 0.5% with Mus musculus [5]; 2.9% with Mus musculus [6]; 0.5% in the data set with Mus musculus [7]; 0.5% in the data set on Mus musculus [9]. The molecule further showed a half-life in data set [1] of 259 h. Also, in the data set on Mus musculus [8], the Survival amounted to 5. For the same molecule, the Survival rate in the data set on Mus musculus [10] is recorded as 100%.

As for `C[C@@H]1[C@H](OCc2ccc(C(=O)O)cc2)O[C@@H]2O[C@@]3(C)CC[C@@H]4[C@@H](C)CC[C@@H]1[C@]24OO3` [ARTELINIC ACID], the results for the EC50 with Plasmodium falciparum [2] and in the data set with Plasmodium falciparum [4] were 4 ng/mL (≈ 9.56 nM) and 1.4 ng/mL (≈ 3.35 nM), respectively. For the same molecule, in [1], the half-life was 13.1 h.

In the case of `C[C@@H]1CC[C@H]2[C@@H](C)C(=O)O[C@@H]3O[C@@]4(C)CC[C@@H]1[C@]32OO4` [ARTEMISININ], the figures for the EC50 with Plasmodium falciparum [2] and with Plasmodium falciparum [4] were 2.9 ng/mL (≈ 10.3 nM) and 0.7 ng/mL (≈ 2.48 nM), respectively.

With `CCO[C@H]1O[C@@H]2O[C@@]3(C)CC[C@H]4[C@H](C)CC[C@@H]([C@H]1C)[C@@]24OO3` [ARTEMOTIL], the values for the EC50 with Plasmodium falciparum [2] and with Plasmodium falciparum [4] were 0.2 ng/mL (≈ 0.64 nM) and 0.9 ng/mL (≈ 2.88 nM), respectively. The molecule further showed a half-life in [1] of 11 h. The Survival in the data set on Mus musculus [8] was determined as 3. In the data set with Mus musculus [10], the Survival rate came to 60%.

Take `C[C@H]1[C@H](OC(=O)CCC(=O)O)O[C@@H]2O[C@@]3(C)CC[C@H]4[C@H](C)CC[C@@H]1[C@@]24OO3` [ARTESUNATE]: the EC50 with Plasmodium falciparum [2] amounted to 0.2 ng/mL (≈ 0.52 nM); with Plasmodium falciparum [4], 0.6 ng/mL (≈ 1.56 nM).

Turning to `CCN(CC)CCCC(C)Nc1ccnc2cc(Cl)ccc12` (stereo not drawn) [CHLOROQUINE], the EC50 in the data set with Plasmodium falciparum [2] is 8 ng/mL (≈ 25 nM); in the data set with Plasmodium falciparum [4] it was 220 ng/mL (≈ 688 nM). The Infected erythrocytes was 81.3% in the data set with Mus musculus [3]; 82.4% in the data set on Mus musculus [5]; 62.1% in the data set on Mus musculus [6]; 65% in the data set with Mus musculus [7]; 71.3% in the data set on Mus musculus [9]. Besides, in the data set on Mus musculus [8], the Survival came out at 0. In the data set on Mus musculus [10], this molecule registered a Survival rate of 0%.

In turn, `C[C@@H]1CC[C@H]2[C@@H](C)CO[C@@H]3O[C@]4(C)CC[C@@H]1[C@]32OO4` [DEOXOARTEMISININ] had a half-life in [1] of 245 h.

The record behind these values is ChEMBL document CHEMBL1135606, “Synthesis, stability, and antimalarial activity of new hydrolytically stable and water-soluble (+)-deoxoartelinic acid” (J Med Chem, 2002).
